The sample as a whole holds a higher share of hits than the screen did.
Avidin bead fluor: avidin bead compound fluorescence profile | Avidin beads, compound fluorescence 488/530 nm, flow cytometry; hits give high values | fluorescence (KMESF) at 10 µM | 220,000 tested, 0.38% active | AID 1775; in the data active = fluorescence above about 47
Lmaj promast: Leishmania major promastigote growth inhibition; Leishmania major promastigotes, resazurin fluorescence viability; inhibition, % at 10 µM; 200,000 tested, 9% active; AID 1063;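 also: promastigotes grown with compound for 44 hours at 28 °C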
ABCB1 inh: blocks JC-1 efflux by human ABCB1 transporter; 190,000 tested, 0.067% active; inhibition, % at 6.6 µM; CCRF-Adr cells, flow cytometry; in the data active = inhibition above about 40%;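 also: 0% = vehicle and 100% = reference inhibitor; higher value means more JC-1 retained so stronger ABCB1 efflux block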
GSH fluor: GSH bead compound fluorescence profile; AID 1776; 190,000 tested, 0.25% active; GSH beads flow cytometry, compound fluorescence 488/530 nm; hits give high values; fluorescence (KMESF) at 10 µM; in the data active = fluorescence above about 89;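 also: glutathione beads carrying GST-tagged Bcl family fusion proteins plus one bare bead set; values are compound well signal with DMSO vehicle wells as background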
PKD1 inh: inhibitors of human PKD1 kinase | AID 797 | 200,000 tested, 0.056% active | Q15139 | inhibition, % (no concentration beside the values) | PKD1 kinase fluorescence polarization assay
ABCG2 inh: inhibitors of human ABCG2 transporter, ABCB1 counter-screen | IgMXP3 cells, JC-1 efflux, flow cytometry | AID 1325 | inhibition, % at 6.6 µM | 190,000 tested, 0.1% active | Q9UNQ0;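 active = inhibition above 80%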;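 also: 0% = DMSO and 100% = nicardipine control wells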
Target sequence (Q9UNQ0 whole entry, looked up): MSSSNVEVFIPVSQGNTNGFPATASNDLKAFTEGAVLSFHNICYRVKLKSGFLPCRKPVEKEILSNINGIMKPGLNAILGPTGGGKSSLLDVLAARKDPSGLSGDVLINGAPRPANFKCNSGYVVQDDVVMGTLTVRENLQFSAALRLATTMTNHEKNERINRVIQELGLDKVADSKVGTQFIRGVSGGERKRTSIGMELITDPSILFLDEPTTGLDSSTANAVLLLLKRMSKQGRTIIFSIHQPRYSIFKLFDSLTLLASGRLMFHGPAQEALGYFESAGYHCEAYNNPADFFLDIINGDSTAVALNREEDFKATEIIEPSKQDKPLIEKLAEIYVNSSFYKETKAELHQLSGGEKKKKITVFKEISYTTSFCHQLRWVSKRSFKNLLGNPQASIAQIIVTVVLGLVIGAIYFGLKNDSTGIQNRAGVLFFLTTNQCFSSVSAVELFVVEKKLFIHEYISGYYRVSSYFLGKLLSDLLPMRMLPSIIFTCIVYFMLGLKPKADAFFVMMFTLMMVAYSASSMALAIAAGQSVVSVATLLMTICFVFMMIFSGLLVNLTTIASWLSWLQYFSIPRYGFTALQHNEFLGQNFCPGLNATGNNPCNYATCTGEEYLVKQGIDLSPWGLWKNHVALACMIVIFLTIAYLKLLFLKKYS
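Test system: ABCG2 IgMXP3 and barcoded ABCB1 CCRF-Adr cell mix; Schedule: cells with compound and JC-1, 10 min at 25 °C, rotating, no wash; Technique: flow cytometry of retained JC-1 fluorescence; Measure: % inhibition of efflux relative to nicardipine and DMSO; Controls: nicardipine high and DMSO low controls.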
The depositor's hits bear a star; x = not tested or not shown; + = active, no number. Rule as the data show it, unless noted: active = inhibition above about 50%; inactive = the rest.

SMILES | Avidin bead fluor | Lmaj promast | ABCB1 inh | GSH fluor | PKD1 inh | ABCG2 inh
Cc1cc(C2=NNC(=NC3CC3)SC2)c(C)n1-c1ccccc1F | 11 | 77* | 1 | 6 | -1 | 6
CCOc1cc(C=O)ccc1OCc1cc(=O)n2cc(C)ccc2n1 | 11 | -3 | 1 | 10 | -4 | 20
CCOC(=O)c1sc(NC(=O)Nc2ccc(Cl)cc2)cc1C | 27 | 89* | -1 | 21 | -5 | -8
C=CCNCCCCOc1ccc(C)cc1[N+](=O)[O-] | 15 | 61* | 0 | 28 | -11 | -3
O=C(Cc1ccc(-n2c(=O)c3ccccc3n(Cc3ccc(F)cc3)c2=O)cc1)NCC1CCCO1 (centres undefined) | 9 | 48 | 1 | 6 | -13 | 6
CCOC(=O)c1c(C)[nH]c(C(=O)CSc2ccccc2)c1C | 33 | -6 | 0 | 12 | -15 | 4
CC(=O)NC(CC(=O)NC(C)c1ccc(Cl)cc1Cl)c1ccccc1 (centres undefined) | 10 | 4 | 0 | 25 | -1 | 1
COc1ccccc1NC(=O)CCSc1nnc(-c2ccncc2)o1 | 8 | 4 | 0 | 21 | -1 | 4
CN(C)c1ccc(-c2nc3ccccn3c2/N=C/c2ccc(Br)cc2)cc1 | 12 | 99* | 1 | 9 | 0 | 5
Cn1c(-c2ccc3c(c2)OCO3)cnc1NCc1ccccc1 | 21 | 63* | 1 | 11 | -4 | 4
O=C(NNC(=S)Nc1ccc(Br)cc1Cl)c1ccncc1 | 90* | -8 | -1 | 21 | 2 | 6
Cc1ccc(-n2c(N)c(C(=O)Nc3c(C)n(C)n(-c4ccccc4)c3=O)c3nc4ccccc4nc32)cc1 | 7 | 60* | 3 | 17 | 5 | 8
CC(=O)Nc1cc(OC(C)=O)c2nonc2c1OC(C)=O | x | 101* | x | x | 4 | x
CCCN(CCC)CCCNC(=O)C1c2cc(OC)c(OC)cc2C(=O)N(C)C1c1cccnc1 (centres undefined) | 9 | -9 | 0 | 14 | -3 | 0
CC(=O)NCCn1c(SCC(=O)NC2CCCCC2)nc2ccccc2c1=O | 10 | 2 | 0 | 19 | -10 | 2
CC(C)C(c1nnnn1Cc1ccco1)N1CCN(c2cccc(Cl)c2)CC1 (centres undefined) | 13 | 85* | -2 | 20 | -11 | -2
Cc1nc(/N=C(\N)NC(=O)N2c3ccccc3Sc3ccccc32)nc2ccccc12 | 16 | 97* | 0 | 9 | -3 | 4
O=C(c1cc2n(n1)C(C(F)(F)F)CC(c1ccco1)N2)N1CCc2ccccc2C1 (centres undefined) | 15 | 54* | 2 | 35 | -7 | 29
CN(C)c1ccc(NC(=O)Cn2ncn3c(cc4ccccc43)c2=O)cc1 | 13 | 58* | 0 | 21 | -2 | 0
C/C(CCC(C)C)=N\Nc1cc(C)c2ccccc2n1 | 13 | 67* | 0 | 14 | 0 | 8
C=CCSc1nnc2c(n1)OC(c1ccccn1)N(C(C)=O)c1ccccc1-2 (centres undefined) | 215* | -5 | 0 | 33 | 0 | 9
O=C(NCc1ccc(Cl)cc1)C(=O)c1c[nH]c2ccccc12 | 11 | -8 | 0 | 14 | -7 | 4
O=C1c2ccccc2C(O)(c2ncc[nH]2)N1CCc1ccccc1 (centres undefined) | 7 | 95* | 0 | 16 | -13 | 1
COc1ccc(CC(=O)Nc2cc(C)ccn2)cc1 | 10 | -2 | 4 | 36 | -8 | 14
Cc1cc(N2CCN(Cc3nc(-c4ccc(Cl)cc4)oc3C)CC2)cc(C)n1 | 11 | x | x | x | x | x
SMILES | Avidin bead fluor | Lmaj promast | ABCB1 inh | GSH fluor | PKD1 inh | ABCG2 inh
COc1ccc(C(=O)NCC(c2ccc(F)cc2)N2CCOCC2)cc1S(=O)(=O)N1CCCC1 (centres undefined) | 9 | -8 | 1 | 5 | -7 | 2
COC(=O)C(CCSC)NC(=O)c1cc2c(n(-c3ccccc3)c1=O)CC(C)(C)CC2=O (centres undefined) | 14 | 84* | 1 | 12 | -1 | 5
O=P(Cc1ccccc1O)(c1ccccc1)c1ccccc1 | 7 | 0 | 0 | 20 | 10 | 0
CSc1sc(C(=O)N(C)C)c2c1S(=O)(=O)N(C)c1ccccc1-2 | 15 | x | x | x | x | x
Cc1[nH]c2c(C)cccc2c1CCNS(=O)(=O)c1cccc([N+](=O)[O-])c1 | 13 | 28 | 1 | 20 | -1 | 14
COc1ccccc1/C=C(/C(=O)OCC(N)=O)c1ccccc1 | 12 | 62* | 0 | 6 | -6 | 8
CCOC(=O)N1CCN(Cc2cc(=O)oc3ccc(Cl)cc23)CC1 | 7 | -3 | 0 | 267* | 8 | 1
Cc1nc(NC(=O)COC(=O)C2=NNC(=O)CC2)c(Cl)cc1Cl | 13 | -1 | 1 | 13 | -4 | 12
COc1ccc(NC(=O)COc2nc3ccccc3nc2N2CCOCC2)c(OC)c1 | 9 | -6 | 1 | 14 | -9 | 2
O=C(c1ccc(Cl)cc1)N1CCCC(C(=O)N2CCN(c3ccccc3)CC2)C1 (centres undefined) | 5 | x | x | x | x | x
O=C(Nc1ccc(Cl)cc1F)C1CCN(S(=O)(=O)c2cccnc2)CC1 | 9 | 73* | 1 | 21 | -5 | 21
O=C(Nc1ccc(N2CCOCC2)cc1)c1cccc(S(=O)(=O)N2CCCCC2)c1 | 7 | 98* | 0 | 5 | -3 | 0
Cc1nc2ccc(-c3nc4ccccc4o3)cc2[nH]1 | 7 | 72* | 1 | 23 | -12 | 7
CCCCN(C)S(=O)(=O)c1ccc(C(=O)Nc2nnc(CSC)o2)cc1 | 7 | 48 | 1 | 25 | 1 | 6
Cc1oc(-c2ccc(Cl)cc2)nc1CS(=O)CC(=O)NCCCN(C)C1CCCCC1 (centres undefined) | 37 | 100* | 1 | 18 | -6 | 5
CC(C)Cn1c(CN2CCCCC2C)nc2c1c(=O)n(C)c(=O)n2C (centres undefined) | 9 | -1 | 0 | 23 | 1 | 0
Cc1cc(C)cc(NCc2cc3c(cc2[N+](=O)[O-])OCO3)c1 | 3 | 4 | 0 | 21 | -1 | 0
O=C(Cn1c(C(F)(F)F)nc2ccccc21)N/N=C/c1ccco1 | 12 | -7 | 0 | 15 | 1 | 2
O=C1C2CCCN2C(=O)N1CCCCN1CCN(c2ccccc2)CC1 (centres undefined) | 5 | 1 | 0 | 9 | 8 | 0
Cc1occc1-c1nnc(SCC(=O)O)n1-c1ccccc1 | 10 | x | x | x | x | x
Cc1cc(C)c(C)c(S(=O)(=O)N2CCN(CC(=O)Nc3sccc3C#N)CC2)c1C | 11 | 57* | 3 | 7 | 4 | 11
O=C(Nc1cccc(-c2nc3ncccc3o2)c1)c1ccccc1 | 10 | 100* | 0 | 11 | 2 | 5

Screening results: PubChem BioAssay, several laboratories
